The source made the active and inactive calls.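 Rule for the calls, unless noted: active = potentiation averaged over duplicate wells exceeding buffer-only control mean by more than 3 SD; inactive = the rest.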
What was measured:
[1] = thallium flux activation in parental CHO cells, counter-screen for KCNQ1 potentiator project (AID 493006;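 active = duplicate-averaged activation above buffer control mean plus 5 SD of those controls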;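 for activation: fluorescence ratio of max minus min over baseline after K+ and Tl+ depolarization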); settings: parental CHO-K1 cells, FluxOR thallium flux, at 10 µM; stronger effect = higher value
In short: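 Assay system: parental CHO-K1 cells lacking KCNQ1, loaded with FluxOR thallium dye; timing: dye 90 min RT, compound 20 min RT; signal: kinetic thallium-flux fluorescence; repeats: duplicate wells per compound, percent values averaged; benchmarks: buffer and R-L3 controls; reagent: Potassium/thallium depolarization pulse; read-out: fluorescence change ratio scaled 0% buffer, 100% R-L3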

[2] = molecular target: Potassium voltage-gated channel subfamily KQT member 1 (Homo sapiens) (UniProt P51787); experiment: KCNQ1 potassium channel potentiators, confirmation, FluxOR thallium flux, CHO cells, duplicates (AID 493007); settings: KCNQ1 cell line, FluxOR thallium flux fluorescence, at 10 µM; stronger effect = higher value, % of reference activator effect, buffer zero;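 for outcome: cells depolarized by a potassium plus thallium sulfate stimulus after compound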
Potassium voltage-gated channel subfamily KQT member 1 (Homo sapiens), sequence (P51787 whole entry, looked up): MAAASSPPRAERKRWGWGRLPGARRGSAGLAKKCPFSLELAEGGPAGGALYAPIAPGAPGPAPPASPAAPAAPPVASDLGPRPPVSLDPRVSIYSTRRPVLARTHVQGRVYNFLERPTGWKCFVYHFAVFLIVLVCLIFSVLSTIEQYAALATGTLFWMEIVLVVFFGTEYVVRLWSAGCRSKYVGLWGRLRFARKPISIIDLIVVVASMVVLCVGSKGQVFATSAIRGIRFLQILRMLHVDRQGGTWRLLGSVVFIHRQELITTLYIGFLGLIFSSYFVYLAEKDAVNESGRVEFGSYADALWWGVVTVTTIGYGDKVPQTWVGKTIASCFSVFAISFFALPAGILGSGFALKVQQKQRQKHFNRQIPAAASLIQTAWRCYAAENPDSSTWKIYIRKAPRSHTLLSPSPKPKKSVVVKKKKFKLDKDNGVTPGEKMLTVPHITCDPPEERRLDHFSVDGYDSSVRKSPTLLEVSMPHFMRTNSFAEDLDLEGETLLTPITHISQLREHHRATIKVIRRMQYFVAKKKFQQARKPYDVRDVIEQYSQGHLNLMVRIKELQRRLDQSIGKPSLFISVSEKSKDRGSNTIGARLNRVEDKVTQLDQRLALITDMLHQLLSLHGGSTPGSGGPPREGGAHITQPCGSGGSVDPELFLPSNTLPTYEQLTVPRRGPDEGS
In short: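 material = CHO cells stably expressing the KCNQ1 potassium channel | repeats = duplicate wells per compound | measure = percent activation between buffer and R-L3 responses | signal = FluxOR thallium-flux fluorescence, kinetic read | schedule = FluxOR dye loading 90 min, compound exposure 20 min, room temperature | control set = buffer and R-L3 controls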

[3] = molecular target: Potassium voltage-gated channel subfamily KQT member 2 (Rattus norvegicus) (UniProt O88943); experiment: rat KCNQ2 channel potentiation, selectivity assay for KCNQ1 potentiator project, KCNQ2-CHO-K1 cells (AID 493009;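 active = mean duplicate potentiation above the buffer control mean plus 5 SD of buffer wells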;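 note: assay conditions were tuned for KCNQ1 rather than KCNQ2 modulators; signal is max minus min fluorescence divided by baseline after thallium stimulus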); settings: FluxOR thallium flux fluorescence, at 10 µM; stronger effect = higher value, scaled: buffer 0, activator control 100
Potassium voltage-gated channel subfamily KQT member 2 (Rattus norvegicus), sequence (O88943 whole entry, looked up): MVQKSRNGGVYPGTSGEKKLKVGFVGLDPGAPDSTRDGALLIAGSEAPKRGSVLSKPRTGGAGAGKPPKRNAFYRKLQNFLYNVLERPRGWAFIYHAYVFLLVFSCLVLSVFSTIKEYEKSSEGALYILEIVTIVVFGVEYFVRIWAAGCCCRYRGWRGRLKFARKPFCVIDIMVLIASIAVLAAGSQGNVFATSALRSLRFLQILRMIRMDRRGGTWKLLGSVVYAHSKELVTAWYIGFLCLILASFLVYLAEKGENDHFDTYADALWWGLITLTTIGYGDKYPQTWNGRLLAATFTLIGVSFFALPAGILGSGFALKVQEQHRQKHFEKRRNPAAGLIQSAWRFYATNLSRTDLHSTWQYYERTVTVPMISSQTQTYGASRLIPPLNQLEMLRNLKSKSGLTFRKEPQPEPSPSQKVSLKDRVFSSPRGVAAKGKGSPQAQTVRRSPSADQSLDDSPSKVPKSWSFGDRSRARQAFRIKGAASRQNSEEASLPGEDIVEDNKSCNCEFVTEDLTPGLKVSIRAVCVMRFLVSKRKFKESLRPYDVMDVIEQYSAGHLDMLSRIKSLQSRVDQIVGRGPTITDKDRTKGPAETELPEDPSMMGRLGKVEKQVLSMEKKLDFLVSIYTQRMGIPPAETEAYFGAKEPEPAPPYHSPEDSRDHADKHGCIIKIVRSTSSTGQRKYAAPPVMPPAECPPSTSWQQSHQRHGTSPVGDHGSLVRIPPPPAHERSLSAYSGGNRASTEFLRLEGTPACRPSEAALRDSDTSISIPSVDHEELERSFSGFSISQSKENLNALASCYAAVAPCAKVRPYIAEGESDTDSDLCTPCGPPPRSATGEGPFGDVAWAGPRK

[4] = molecular target: Potassium voltage-gated channel subfamily KQT member 1 (Homo sapiens) (UniProt P51787); experiment: KCNQ1 channel current potentiators, confirmation, orthogonal assay for KCNQ1 potentiator project, IonWorks patch clamp, KCNQ1-CHO cells (AID 493184;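 active = current rise at least 3 SD above the untreated control mean in each of two repeat wells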); settings: automated patch clamp current, at 10 µM; stronger effect = higher value
In short: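 Assay system – CHO cells carrying KCNQ1 · Medium – pH 7.4 external bath · Probe or stimulus – depolarizing pulse to +40 mV from -90 mV · Compound dosing – one dose, 10 µM final · Measured by – automated perforated-patch electrophysiology · Measure – % potentiation of steady-state current relative to pre-compound · Repeats – two replicates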

CCCCC(Nc1ncnc2ccccc12)C(=O)O (stereo not given)
outcome [1]: inactive
outcome [2]: inactive
outcome [3]: inactive
outcome [4]: inactive

COc1cccc(C(=O)NNC(=O)C(=O)Nc2cccc3ccccc23)c1
activation [1]: 218% (active)
potentiation [2]: 51.5% (active)
potentiation [3]: 228% (active)
outcome [4]: inactive

O=C(Nc1cc(=O)[nH]c(=O)[nH]1)c1cccc(Br)c1
outcome [1]: inactive
outcome [2]: inactive
outcome [3]: inactive
outcome [4]: inactive

Cc1cc(C)cc(NC(=O)C(Sc2ncnc3ccccc23)c2ccccc2)c1 (stereo not given)
outcome [1]: inactive
outcome [2]: inactive
outcome [3]: inactive
outcome [4]: inactive

CCCCn1c(NS(=O)(=O)c2ccc(C)cc2)c(S(=O)(=O)c2ccccc2)c2nc3ccccc3nc21
outcome [1]: inactive
outcome [2]: inactive
outcome [3]: inactive
outcome [4]: inactive

Cc1ccnc(NC(=S)NC(=O)c2cncc(Br)c2)c1
outcome [1]: inactive
outcome [2]: inactive
outcome [3]: inactive
outcome [4]: inactive

COc1ccc(CCN(C)C(=O)CSc2nnc(-c3ccco3)o2)cc1OC
outcome [1]: inactive
outcome [2]: inactive
outcome [3]: inactive
outcome [4]: inactive

O=C(NC(=S)N1CCCc2ccccc21)c1ccc(Br)cc1
activation [1]: 222% (active)
potentiation [2]: 112% (active)
potentiation [3]: 300% (active)
outcome [4]: inactive

O=C(NC(=S)Nc1ccccc1N1CCOCC1)c1ccc(-c2ccccc2F)o1
activation [1]: 147% (active)
potentiation [2]: 51.5% (active)
potentiation [3]: 182% (active)
outcome [4]: inactive

Cc1ccc2nc(N3CCN(Cc4ccc(F)cc4)C3=O)c(C)cc2c1
outcome [1]: inactive
outcome [2]: inactive
outcome [3]: inactive
outcome [4]: inactive

Cc1ccc(-c2ccc(=O)n(Cc3cccc(Br)c3)n2)cc1
outcome [1]: inactive
outcome [2]: inactive
outcome [3]: inactive
outcome [4]: inactive

Cc1cc(/C=C2\C(=N)N3N=C(c4ccco4)SC3=NC2=O)c(C)n1Cc1ccccc1
outcome [1]: inactive
potentiation [2]: 37% (active)
outcome [3]: inactive
outcome [4]: inactive

CCC(=O)NNc1nc2c(Cl)cccc2s1
outcome [1]: inactive
outcome [2]: inactive
outcome [3]: inactive
outcome [4]: inactive

COc1cc2c(cc1OC)CN(C(=O)CNC(=O)c1ccc(OC(F)F)cc1)CC2
outcome [1]: inactive
outcome [2]: inactive
outcome [3]: inactive
outcome [4]: inactive

CCCOC(=S)NC(=O)c1sc2ccccc2c1Cl
activation [1]: 294% (active)
potentiation [2]: 106% (active)
potentiation [3]: 274% (active)
outcome [4]: inactive

COc1ccc(N/C=C/C(=O)c2cc(OC)c(OC)c(OC)c2)cc1
activation [1]: 366% (active)
potentiation [2]: 188% (active)
potentiation [3]: 365% (active)
outcome [4]: inactive

S=c1nc(Cc2ccccc2)[nH]c2ccccc12
activation [1]: 280% (active)
potentiation [2]: 110% (active)
potentiation [3]: 415% (active)
outcome [4]: inactive

O=C1OC(c2ccc(F)cc2)=N/C1=C\c1ccc(Br)o1
activation [1]: 228% (active)
potentiation [2]: 80.5% (active)
potentiation [3]: 266% (active)
outcome [4]: inactive

Cc1c(N=Cc2cc(Br)cc(Br)c2O)cccc1C(=O)O
outcome [1]: inactive
potentiation [2]: 42% (active)
outcome [3]: inactive
outcome [4]: inactive

O=C(O)CSc1c2c(nc3cc(C(=O)Nc4cccc(C(F)(F)F)c4)ccc13)CCC2
outcome [1]: inactive
outcome [2]: inactive
outcome [3]: inactive
outcome [4]: inactive

CSc1nc(C)cc(OCC(=O)N/N=C/c2ccccc2O)n1
outcome [1]: inactive
outcome [2]: inactive
outcome [3]: inactive
outcome [4]: inactive

CC(C)(C)C1(O)CC(C(F)(F)F)=NN1C(=O)Cc1ccc([N+](=O)[O-])cc1 (stereo not given)
outcome [1]: inactive
outcome [2]: inactive
outcome [3]: inactive
outcome [4]: inactive

COc1cccc(/C=N/NC(=O)C(C)n2nc(C)c([N+](=O)[O-])c2C)c1O (stereo not given)
outcome [1]: inactive
outcome [2]: inactive
outcome [3]: inactive
outcome [4]: inactive

O=C(O)CCC(=O)Nc1ccc(S(=O)(=O)c2ccc(NC(=O)CCC(=O)O)cc2)cc1
outcome [1]: inactive
outcome [2]: inactive
outcome [3]: inactive
outcome [4]: inactive

CSc1ccccc1NC(=O)c1ccc2c(c1)CCN2S(C)(=O)=O
outcome [1]: inactive
outcome [2]: inactive
outcome [3]: inactive
outcome [4]: inactive

Cc1ccccc1C(=O)NNC(=O)C(=O)Nc1cccc(Cl)c1C
activation [1]: 346% (active)
potentiation [2]: 168% (active)
potentiation [3]: 406% (active)
outcome [4]: inactive

COc1ccccc1/C=C1\N=C(C(C)(C)C)OC1=O
outcome [1]: inactive
outcome [2]: inactive
outcome [3]: inactive
outcome [4]: inactive

CC(Sc1nnnn1-c1ccc(O)cc1)C(=O)NC1CCCCC1C (stereo not given)
outcome [1]: inactive
outcome [2]: inactive
outcome [3]: inactive
outcome [4]: inactive

O=C(NNc1nc2c(F)cccc2s1)c1cc(=O)c2ccccc2o1
outcome [1]: inactive
outcome [2]: inactive
outcome [3]: inactive
outcome [4]: inactive

C=CCn1c(SCC(N)=O)nc2scc(-c3ccc(C)o3)c2c1=O
activation [1]: 223% (active)
potentiation [2]: 79.5% (active)
potentiation [3]: 230% (active)
outcome [4]: inactive
